Assay results from ChEMBL document CHEMBL1124663, “Design, synthesis, antineoplastic activity, and chemical properties of bis(carbamate) derivatives of 4,5-bis(hydroxymethyl)imidazole” (J Med Chem, 1989).

Key:
Mus musculus [1] = test: Body Weight Difference (BWD) of test animals administered with 25 mg/kg compound is determined on day 5 for P388 tumor cells; format: functional
Method in brief: (§1)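 P388 leukaemia: about 10^6 cells in ascitic fluid inoculated ip on day 0 (CD2F1 mice). Compound given ip in normal saline as a freshly prepared solution or suspension, once daily on days 1–5. Treated-minus-control body weight difference in g, taken as day 5 minus day 1 weight. Groups of six.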

Mus musculus [2] = test: The toxicity day was […] tumor cells of test animals dosed with 400 mg/kg of compound; 1/10; format: functional, M5076
Method in brief: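 M5076 sarcoma, 10^6 cells, inoculated ip into B6C3F1 mice on day 0. Fresh saline suspension given ip every fourth day (days 1, 5, 9, 13). Toxicity survivors were scored on day 5 as survivors over initial group. Body-weight difference was day 14 minus day 1.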

Mus musculus [3] = test: The percent of the median survival time of test mice compared to control mice is % T/C. It is determined for mice administered with 50 mg/kg compound on day 0 for LOX 1 tumor cells.; format: functional; conditions: route intraperitoneal
Mus musculus [4] = test: Body weight difference (BWD) of test animals administered with 100 mg/kg compound is determined on day 14 for M5076 minus 1 tumor cells; format: functional
Method in brief: (§2)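 M5076 sarcoma: 10^6 cells inoculated ip on day 0 in B6C3F1 mice. Fresh saline suspension dosed ip every fourth day, on days 1, 5, 9 and 13. Body weight difference in g (treated minus control) taken as day 14 minus day 1. Ten mice per group.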

Mus musculus [5] = test: Body weight difference (BWD) of test animals administered with 60 mg/kg compound is determined on […] tumor cells; format: functional
Method in brief: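 MX-1 human mammary xenograft: solid tumour fragment (1 mm3, 0.5 mg) placed as a subrenal capsule implant on day 0 in NCR-nu mice. Fresh saline suspension dosed ip on days 1, 5 and 9. Body weight difference in g (treated minus control) recorded. Assay evaluated on day 11. Six mice per group.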

Mus musculus [6] = test: Body weight difference (BWD) of test animals administered with 25 mg/kg compound is determined on day 10 for LOX tumor cells.
Mus musculus [7] = test: Ability of 6.25 mg/kg of compound to kill tumor cells in mice is expressed as the log of the tumor cell population at the onset of treatment minus the log of the tumor cell population at the end of treatment; format: functional
Mus musculus [8] = test: Toxicity day evaluation was carried out on day 5 for animal dosed with 100 mg/kg compound; 6/6; format: organism-based; parameters: dose 100 mg/kg; conditions: in vivo
Mus musculus [9] = test: Body weight difference (BWD) of test animals administered with 25 mg/kg compound is determined on day 14 for M5076 minus 1 tumor cells; format: functional; method in brief: as §2
Mus musculus [10] = test: Body weight difference (BWD) of test animals administered with 100 mg/kg compound is determined on day 5 for L1210 tumor cells; format: functional
Method in brief: (§3)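 L1210 leukaemia: 10^5 cells implanted ip on day 0 in mice. Freshly prepared saline suspension given ip once daily on days 1–5. Body weight difference in g (treated minus control) taken as day 5 minus day 1. Six animals per dose.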

Mus musculus [11] = test: The toxicity day was evaluated on day 5 for L1210 tumor cells of test animals dosed with 100 mg/kg of compound; 6/6; format: functional
Method in brief: (§4)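 L1210 leukaemia, 10^5 cells, implanted ip on day 0. Freshly prepared saline suspension dosed ip daily on days 1-5. Toxicity evaluated on day 5 as survivors over animals in the initial test group.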

Mus musculus [12] = test: Body weight difference (BWD) of test animals administered with 25 mg/kg compound is determined on day 5 for L1210 tumor cells; format: functional; method in brief: as §3
Mus musculus [13] = test: Body weight difference (BWD) of test animals administered with 50 mg/kg compound is determined on day 10 for LOX tumor cells.
Mus musculus [14] = test: Toxicity day evaluation was carried out on day 5 for animal dosed with 25 mg/kg compound; 6/6; format: organism-based; parameters: dose 25 mg/kg; conditions: in vivo
Mus musculus [15] = test: The percent of the median survival time of test mice compared to control mice is % T/C. It is determined for mice administered with 25 mg/kg compound on day 0 for LOX 1 tumor cells.; format: functional; conditions: route intraperitoneal
Mus musculus [16] = test: The toxicity day was evaluated on day 0 for LOX tumor cells of test animals dosed with 25 mg/kg of compound; 6/6; format: functional
Mus musculus [17] = test: Body weight difference (BWD) of test animals administered with 100 mg/kg compound is determined on day 5 for P388 tumor cells; format: functional; method in brief: as §1
Mus musculus [18] = test: Ability of 12.5 mg/kg of compound to kill L1210 tumor cells in mice is expressed as the log of the tumor cell population at the onset of treatment minus the log of the tumor cell population at the end of treatment; format: functional
Method in brief: (§5)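 L1210 leukemia, 10^5 cells implanted ip on day 0. Drug given ip daily on days 1-5 as a saline suspension freshly prepared before each injection. Read-out is median survival of treated versus control mice (% T/C), and log cell kill is derived from it.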

Mus musculus [19] = test: The toxicity day was evaluated on day 5 for L1210 tumor cells of test animals dosed with 200 mg/kg of compound; 0/6; format: functional; method in brief: as §4
Mus musculus [20] = test: Toxicity day evaluation was carried out on day 5 for animal dosed with 6.25 mg/kg compound; 5/6; format: organism-based; parameters: dose 6.25 mg/kg; conditions: in vivo
Mus musculus [21] = test: The percent of the median survival time of test mice compared to control mice is % T/C which refers to tumor size in this case. It is determined for mice administered with 60 mg/kg compound on day 11 for MX-1 tumor cells; format: functional; conditions: route intraperitoneal
Method in brief: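 Human MX-1 mammary xenograft, a 1 mm3 (0.5 mg) tumor fragment implanted under the renal capsule of NCR-nu mice on day 0. Drug given ip as a fresh saline suspension on days 1, 5 and 9. Tumor size is assessed on day 11. A negative % T/C is percent shrinkage relative to the initial implant. Survivors in the toxicity group are […].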

Mus musculus [22] = test: Body weight difference (BWD) of test animals administered with 100 mg/kg compound is determined on day 10 for LOX tumor cells.
Mus musculus [23] = test: The percent of the median survival time of test mice compared to control mice, administered with 50 mg/kg compound on day 5 for L1210 tumor cells; format: functional; method in brief: as §5
Mus musculus [24] = test: Body Weight Difference (BWD) of test animals administered with 6.25 mg/kg compound is determined on day 5 for P388 tumor cells; format: functional; method in brief: as §1
Mus musculus [25] = test: The toxicity day was evaluated on day 0 for LOX tumor cells of test animals dosed with 100 mg/kg of compound; 6/6; format: functional
Mus musculus [26] = test: The percent of the median survival time of test mice compared to control mice, administered with 25 mg/kg compound on day 5 for L1210 tumor cells; format: functional; method in brief: as §5
Mus musculus [27] = test: The percent of the median survival time of test mice compared to control mice, administered with 25 mg/kg compound on day 14 for M5076 minus 1 tumor cells; format: functional
Method in brief: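 M5076 sarcoma, 10^6 cells ip on day 0 in B6C3F1 mice. Drug given ip as a fresh saline suspension every fourth day (days 1, 5, 9, 13). % T/C is median survival of treated versus control mice, counting long-term survivors. Cures are 60-day survivors. Log cell kill is derived from this.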

Mus musculus [28] = test: Toxicity day evaluation was carried out on day 5 for animal dosed with 12.5 mg/kg compound; 6/6; format: organism-based; parameters: dose 12.5 mg/kg; conditions: in vivo

With `CNC(=O)OCc1nc(SC)n(C)c1COC(=O)NC` the BWD (Mus musculus [1]) was -1.4 g, the “Survivors / animals tested” value (Mus musculus [2]) was 1 and the T/C (Mus musculus [3]) was 231%. It also gave a BWD (Mus musculus [4]) of -1.2 g, a BWD (Mus musculus [5]) of -1.9 g and a BWD (Mus musculus [6]) of -3 g. For the same compound, the KE (Mus musculus [7]) was -0.83, the “Survivors / animals tested” value (Mus musculus [8]) was 6 and the BWD (Mus musculus [9]) was -2 g. The BWD (Mus musculus [10]) was -1.9 g, the “Survivors / animals tested” value (Mus musculus [11]) was 6 and the BWD (Mus musculus [12]) was 0 g. The BWD (Mus musculus [13]) was -3.3 g, the “Survivors / animals tested” value (Mus musculus [14]) was 6 and the T/C (Mus musculus [15]) was 219%. For the same compound, the “Survivors / animals tested” value (Mus musculus [16]) was 6, the BWD (Mus musculus [17]) was -4.1 g and the KE (Mus musculus [18]) was -2.35. The “Survivors / animals tested” value (Mus musculus [19]) was 0, the “Survivors / animals tested” value (Mus musculus [20]) was 5 and the T/C (Mus musculus [21]) was -91%. The BWD (Mus musculus [22]) was -5.1 g, the T/C (Mus musculus [23]) was 124% and the BWD (Mus musculus [24]) was -0.7 g. The “Survivors / animals tested” value (Mus musculus [25]) was 6, the T/C (Mus musculus [26]) was 111% and the T/C (Mus musculus [27]) was 122%. For the same compound, the “Survivors / animals tested” value (Mus musculus [28]) was 6.
